# Activity calls are given as the source filed them.
# How the values were obtained:
# [1] = target: Neuronal acetylcholine receptor; alpha2/beta2 (Rattus norvegicus, UniProt P12389+P12390); test: Displacement of [3H] epibatidine from rat alpha2beta2 nAChR by beta scintillation counting; format: protein-complex assay
# [2] = target: Neuronal acetylcholine receptor; alpha3/beta2 (Rattus norvegicus, UniProt P04757+P12390); test: Displacement of [3H] epibatidine from rat alpha3beta2 nAChR by beta scintillation counting; format: protein-complex assay
# [3] = target: T1, Neuronal acetylcholine receptor; alpha4/beta2 (Homo sapiens, UniProt P17787+P43681); test: Partial agonist activity at human high sensitive alpha4beta2 nAChR expressed in SH-EP1 cells assessed as 86Rb+ ion efflux by flip-plate technique relative to sazetidine-A; format: functional, cell-based
# Outline: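 86Rb+ ion flux in SH-EP1 cells stably transfected with separate human α4 and β2 subunit cDNAs, expressing a mixture of high- and low-sensitivity α4β2 nAChRs. Cells kept at low passage (1−26). Efficacy at the HS form extrapolated relative to a reference agonist defined as a 100% full agonist.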
# [4] = target: T1, Neuronal acetylcholine receptor; alpha4/beta2; test: Antagonist activity at human high sensitive and low sensitive alpha4beta2 nAChR expressed in SH-EP1 cells assessed as inhibition of carbamylcholine induced 86Rb+ ion efflux preincubated for 10 mins prior to carbamylcholine-induction measured after 5 mins by flip-plate technique relative to control; format: functional, cell-based
# Outline: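 SH-EP1 human epithelial cells stably transfected with separate human α4 and β2 subunit cDNAs express a mixed population of high-sensitivity (2:3 α4:β2) and low-sensitivity (3:2) α4β2-nAChRs. Cells were kept at low passage (1−26 from frozen stocks). Function was read as 86Rb+ ion flux.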
# [5] = target: Acetylcholine receptor; alpha1/beta1/delta/gamma (Homo sapiens) (UniProt P02708+P07510+P11230+Q07001); test: Antagonist activity at human alpha1beta1gammadelta nAChR expressed in TE671/RD cells at 10 uM by 86Rb+ flux assay; format: functional, cell-based
# Outline: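 Human clonal TE671/RD cells endogenously express muscle-type α1*-nAChRs (α1, β1, γ, δ). Cells were kept at low passage (1−26 from frozen stocks). Function was read as 86Rb+ efflux, with agonist and antagonist modes tested up to 10 μM.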
# [6] = target: Neuronal acetylcholine receptors; alpha-3/beta-4, alpha-5, beta-2 (Homo sapiens) (UniProt P17787+P30926+P32297+P30532); test: Antagonist activity at alpha3beta4alpha5beta2 in human SH-SY5Y cells at 10 uM by 86Rb+ flux assay; format: functional, cell-based
# Outline: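 Human neuroblastoma SH-SY5Y cells endogenously express α3β4* nAChRs (α3, β4, probably α5, sometimes β2); their α7 receptors give no signal under these conditions. Cells were kept at low passage (1−26 from frozen stocks). Function was read as 86Rb+ efflux, with agonist and antagonist modes tested up to 10 μM.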
# [7] = target: 5-hydroxytryptamine receptor 1B (Homo sapiens) (UniProt P28222); test: Displacement of [3H][…] from 5-HT1B at 10 uM
# [8] = target: D(2) dopamine receptor (Homo sapiens) (UniProt P14416); test: Displacement of [3H]N-methylspiperone from D2 at 10 uM
# [9] = target: T2, D(4) dopamine receptor (Homo sapiens) (UniProt P21917); test: Displacement of [3H]N-methylspiperone from D4 at 10 uM
# T2 sequence (whole entry): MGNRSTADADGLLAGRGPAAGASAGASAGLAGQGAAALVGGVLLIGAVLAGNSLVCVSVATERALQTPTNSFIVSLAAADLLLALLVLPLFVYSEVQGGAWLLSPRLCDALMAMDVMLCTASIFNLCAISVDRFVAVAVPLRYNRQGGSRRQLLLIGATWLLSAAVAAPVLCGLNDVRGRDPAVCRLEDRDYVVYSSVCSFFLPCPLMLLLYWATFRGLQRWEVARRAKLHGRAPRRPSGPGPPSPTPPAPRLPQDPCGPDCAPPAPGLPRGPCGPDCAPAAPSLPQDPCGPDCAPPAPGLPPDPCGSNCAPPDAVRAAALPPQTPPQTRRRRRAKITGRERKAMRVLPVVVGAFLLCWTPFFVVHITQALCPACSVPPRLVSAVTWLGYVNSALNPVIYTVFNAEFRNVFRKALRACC
# [10] = target: D(1B) dopamine receptor (Homo sapiens) (UniProt P21918); test: Displacement of [3H][…] from D5 at 10 uM
# [11] = target: T3, Alpha-2A adrenergic receptor (Homo sapiens) (UniProt P08913); test: Displacement of [3H]Clonidine from alpha2A adrenergic receptor at 10 uM
# T3 sequence (whole entry): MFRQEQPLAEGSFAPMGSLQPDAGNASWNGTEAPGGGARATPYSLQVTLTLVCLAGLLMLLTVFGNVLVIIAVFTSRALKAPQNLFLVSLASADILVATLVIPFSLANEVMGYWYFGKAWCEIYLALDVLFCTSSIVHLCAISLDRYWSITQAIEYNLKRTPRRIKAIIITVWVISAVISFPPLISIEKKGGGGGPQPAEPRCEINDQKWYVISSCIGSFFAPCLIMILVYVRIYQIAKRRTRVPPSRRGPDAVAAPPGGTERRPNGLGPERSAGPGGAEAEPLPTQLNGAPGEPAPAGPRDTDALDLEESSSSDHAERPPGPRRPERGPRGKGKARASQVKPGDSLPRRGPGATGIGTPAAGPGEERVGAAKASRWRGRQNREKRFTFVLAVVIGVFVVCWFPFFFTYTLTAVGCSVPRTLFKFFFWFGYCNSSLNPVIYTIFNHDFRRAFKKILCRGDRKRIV
# [12] = target: Beta-1 adrenergic receptor (Homo sapiens) (UniProt P08588); test: Displacement of [125I]Iodopindolol from beta1 adrenergic receptor at 10 uM
# [13] = target: Beta-2 adrenergic receptor (Homo sapiens) (UniProt P07550); test: Displacement of [125I]Iodopindolol from beta2 adrenergic receptor at 10 uM
# [14] = target: Beta-3 adrenergic receptor (Homo sapiens) (UniProt P13945); test: Displacement of [125I]Iodopindolol from beta3 adrenergic receptor at 10 uM
# [15] = target: Histamine H2 receptor (Homo sapiens) (UniProt P25021); test: Displacement of [3H]Tiotidine from H2 histamine receptor at 10 uM
# [16] = target: Muscarinic acetylcholine receptor M3 (Homo sapiens) (UniProt P20309); test: Displacement of [3H]QNB from M3 receptor at 10 uM
# [17] = target: Delta-type opioid receptor (Homo sapiens) (UniProt P41143); test: Displacement of [3H]DADLE from delta opioid receptor at 10 uM
# [18] = Displacement of [3H]DTG from sigma2 receptor at 10 uM
# Cytochrome P450 2C19 = Cytochrome P450 2C19 (Homo sapiens, UniProt P33261); test: Inhibition of CYP2C19 up to 10 uM; format: ADME
# Outline: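 Percent inhibition of CYP isoforms (CYP1A, CYP2C9, CYP2C19, CYP2D6, CYP3A; CYP1A2 reported) with test compound at concentrations up to 10 μM.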
# hERG (KCNH2) = hERG (KCNH2) (Homo sapiens, UniProt Q12809); test: Inhibition of human ERG expressed in CHO cells at 10 uM by patch clamp electrophysiology assay; format: cell-based; conditions: CHO cells expressing human ERG
# Outline: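 Automated patch-clamp electrophysiology on hERG K+ channels in CHO cell lines; inhibition measured at three concentrations: 0.1, 1 and 10 μM.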
# Chain of Delta-type opioid receptor (Homo sapiens) (P41143 whole entry): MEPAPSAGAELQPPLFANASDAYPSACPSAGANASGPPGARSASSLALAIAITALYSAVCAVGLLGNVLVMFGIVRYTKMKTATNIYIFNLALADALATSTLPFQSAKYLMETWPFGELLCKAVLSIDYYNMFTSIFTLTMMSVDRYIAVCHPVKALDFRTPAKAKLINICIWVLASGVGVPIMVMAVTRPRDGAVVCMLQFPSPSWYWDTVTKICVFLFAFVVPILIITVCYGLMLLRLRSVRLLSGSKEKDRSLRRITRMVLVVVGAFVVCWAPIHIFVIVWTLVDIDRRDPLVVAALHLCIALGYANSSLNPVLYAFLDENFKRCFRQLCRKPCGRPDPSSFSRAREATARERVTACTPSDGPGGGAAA
# Chain of Beta-2 adrenergic receptor (Homo sapiens) (P07550 whole entry, looked up): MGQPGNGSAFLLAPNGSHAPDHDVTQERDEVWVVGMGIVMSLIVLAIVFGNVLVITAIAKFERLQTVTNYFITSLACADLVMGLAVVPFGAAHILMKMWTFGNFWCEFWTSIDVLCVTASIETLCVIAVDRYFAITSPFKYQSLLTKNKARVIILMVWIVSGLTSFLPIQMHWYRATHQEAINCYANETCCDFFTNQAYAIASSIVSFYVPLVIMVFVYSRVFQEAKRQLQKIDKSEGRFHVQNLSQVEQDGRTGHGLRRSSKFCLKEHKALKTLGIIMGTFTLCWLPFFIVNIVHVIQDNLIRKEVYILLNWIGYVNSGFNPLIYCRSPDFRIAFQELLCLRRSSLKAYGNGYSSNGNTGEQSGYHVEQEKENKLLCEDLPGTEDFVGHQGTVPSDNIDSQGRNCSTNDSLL
# Chain of Neuronal acetylcholine receptor; alpha3/beta2 (P04757 whole entry): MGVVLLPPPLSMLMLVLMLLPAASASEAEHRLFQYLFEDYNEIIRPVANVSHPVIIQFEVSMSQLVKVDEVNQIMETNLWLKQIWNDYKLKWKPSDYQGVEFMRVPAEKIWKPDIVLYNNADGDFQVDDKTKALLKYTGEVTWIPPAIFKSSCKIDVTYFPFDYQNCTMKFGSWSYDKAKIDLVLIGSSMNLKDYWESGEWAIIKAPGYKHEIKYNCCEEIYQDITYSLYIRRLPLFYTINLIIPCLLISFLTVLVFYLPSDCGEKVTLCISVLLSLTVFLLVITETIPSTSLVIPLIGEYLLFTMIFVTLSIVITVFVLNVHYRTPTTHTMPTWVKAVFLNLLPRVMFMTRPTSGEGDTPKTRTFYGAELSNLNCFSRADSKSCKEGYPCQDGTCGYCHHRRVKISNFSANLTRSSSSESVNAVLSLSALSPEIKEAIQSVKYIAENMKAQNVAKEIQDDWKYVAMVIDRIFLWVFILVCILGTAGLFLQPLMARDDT
# Chain of Neuronal acetylcholine receptor; alpha3/beta2 (P12390 whole entry): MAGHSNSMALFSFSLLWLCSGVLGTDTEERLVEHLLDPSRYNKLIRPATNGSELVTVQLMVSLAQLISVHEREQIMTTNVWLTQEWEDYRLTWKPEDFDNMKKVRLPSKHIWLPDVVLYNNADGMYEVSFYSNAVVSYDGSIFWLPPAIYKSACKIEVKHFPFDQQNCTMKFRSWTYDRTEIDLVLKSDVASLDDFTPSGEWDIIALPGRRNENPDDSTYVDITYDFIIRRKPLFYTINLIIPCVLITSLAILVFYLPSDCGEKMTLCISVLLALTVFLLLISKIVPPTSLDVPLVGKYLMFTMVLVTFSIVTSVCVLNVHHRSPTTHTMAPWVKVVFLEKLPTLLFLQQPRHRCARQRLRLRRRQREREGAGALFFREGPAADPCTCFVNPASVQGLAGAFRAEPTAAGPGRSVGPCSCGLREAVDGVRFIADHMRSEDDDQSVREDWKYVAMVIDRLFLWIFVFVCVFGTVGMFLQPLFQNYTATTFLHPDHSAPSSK
# Chain of 5-hydroxytryptamine receptor 1B (Homo sapiens) (P28222 whole entry): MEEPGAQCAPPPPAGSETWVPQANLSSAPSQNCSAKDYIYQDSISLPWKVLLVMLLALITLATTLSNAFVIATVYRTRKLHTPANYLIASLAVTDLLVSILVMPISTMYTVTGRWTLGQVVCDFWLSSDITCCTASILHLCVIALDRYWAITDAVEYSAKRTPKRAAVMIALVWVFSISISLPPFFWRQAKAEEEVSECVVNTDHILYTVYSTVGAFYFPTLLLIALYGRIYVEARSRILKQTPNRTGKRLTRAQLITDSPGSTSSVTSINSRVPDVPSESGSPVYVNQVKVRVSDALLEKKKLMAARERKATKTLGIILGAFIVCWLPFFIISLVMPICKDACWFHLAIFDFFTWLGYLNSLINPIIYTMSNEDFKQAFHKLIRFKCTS
# Chain of Histamine H2 receptor (Homo sapiens) (P25021 whole entry): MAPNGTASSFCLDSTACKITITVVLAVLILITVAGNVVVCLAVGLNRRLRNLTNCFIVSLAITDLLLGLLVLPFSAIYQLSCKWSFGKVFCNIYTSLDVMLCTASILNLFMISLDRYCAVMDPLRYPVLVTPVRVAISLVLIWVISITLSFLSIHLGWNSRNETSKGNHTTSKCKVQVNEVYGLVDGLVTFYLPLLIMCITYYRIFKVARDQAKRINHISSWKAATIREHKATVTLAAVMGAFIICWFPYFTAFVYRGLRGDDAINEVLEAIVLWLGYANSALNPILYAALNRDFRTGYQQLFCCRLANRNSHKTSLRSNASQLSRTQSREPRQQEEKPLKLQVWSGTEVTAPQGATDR
# Chain of D(1B) dopamine receptor (Homo sapiens) (P21918 whole entry): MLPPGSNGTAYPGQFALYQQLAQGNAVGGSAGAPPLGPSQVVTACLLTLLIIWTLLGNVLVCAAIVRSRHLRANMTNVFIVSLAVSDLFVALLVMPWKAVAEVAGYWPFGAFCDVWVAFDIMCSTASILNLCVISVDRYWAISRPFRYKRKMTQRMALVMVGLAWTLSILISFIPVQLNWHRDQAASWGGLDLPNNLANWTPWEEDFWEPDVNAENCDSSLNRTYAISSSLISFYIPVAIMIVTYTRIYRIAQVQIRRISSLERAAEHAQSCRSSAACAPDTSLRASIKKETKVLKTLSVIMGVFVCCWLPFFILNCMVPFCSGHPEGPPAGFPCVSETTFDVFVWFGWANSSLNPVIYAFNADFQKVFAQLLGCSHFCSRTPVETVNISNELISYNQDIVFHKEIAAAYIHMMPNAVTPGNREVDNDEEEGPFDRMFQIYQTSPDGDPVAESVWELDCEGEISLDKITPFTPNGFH
# Chain of Cytochrome P450 2C19 (P33261 whole entry, canonical isoform): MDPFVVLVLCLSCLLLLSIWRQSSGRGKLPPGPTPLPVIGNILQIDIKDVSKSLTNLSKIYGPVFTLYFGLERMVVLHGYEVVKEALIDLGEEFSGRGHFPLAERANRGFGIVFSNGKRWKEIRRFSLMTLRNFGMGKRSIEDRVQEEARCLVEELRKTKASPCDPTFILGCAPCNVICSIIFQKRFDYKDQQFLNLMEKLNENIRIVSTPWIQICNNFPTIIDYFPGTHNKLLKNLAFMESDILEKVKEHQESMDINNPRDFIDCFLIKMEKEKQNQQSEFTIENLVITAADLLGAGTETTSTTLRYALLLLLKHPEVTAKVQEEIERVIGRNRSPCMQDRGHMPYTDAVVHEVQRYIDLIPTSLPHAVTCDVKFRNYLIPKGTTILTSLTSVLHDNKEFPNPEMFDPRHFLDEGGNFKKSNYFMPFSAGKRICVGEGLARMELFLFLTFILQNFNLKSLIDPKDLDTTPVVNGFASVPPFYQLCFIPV
# Chain of Beta-3 adrenergic receptor (Homo sapiens) (P13945 whole entry, looked up): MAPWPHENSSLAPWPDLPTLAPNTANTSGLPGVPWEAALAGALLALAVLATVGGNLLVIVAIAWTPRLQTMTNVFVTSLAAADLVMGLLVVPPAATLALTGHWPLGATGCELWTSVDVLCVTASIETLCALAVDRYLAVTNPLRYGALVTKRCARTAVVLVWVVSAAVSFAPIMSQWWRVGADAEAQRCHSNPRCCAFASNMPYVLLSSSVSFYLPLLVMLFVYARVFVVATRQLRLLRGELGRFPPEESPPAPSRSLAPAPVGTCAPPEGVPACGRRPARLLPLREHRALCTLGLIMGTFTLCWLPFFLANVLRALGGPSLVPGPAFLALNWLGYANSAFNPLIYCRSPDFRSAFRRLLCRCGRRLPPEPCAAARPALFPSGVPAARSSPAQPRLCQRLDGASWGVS
# Chain of Muscarinic acetylcholine receptor M3 (Homo sapiens) (P20309 whole entry, looked up): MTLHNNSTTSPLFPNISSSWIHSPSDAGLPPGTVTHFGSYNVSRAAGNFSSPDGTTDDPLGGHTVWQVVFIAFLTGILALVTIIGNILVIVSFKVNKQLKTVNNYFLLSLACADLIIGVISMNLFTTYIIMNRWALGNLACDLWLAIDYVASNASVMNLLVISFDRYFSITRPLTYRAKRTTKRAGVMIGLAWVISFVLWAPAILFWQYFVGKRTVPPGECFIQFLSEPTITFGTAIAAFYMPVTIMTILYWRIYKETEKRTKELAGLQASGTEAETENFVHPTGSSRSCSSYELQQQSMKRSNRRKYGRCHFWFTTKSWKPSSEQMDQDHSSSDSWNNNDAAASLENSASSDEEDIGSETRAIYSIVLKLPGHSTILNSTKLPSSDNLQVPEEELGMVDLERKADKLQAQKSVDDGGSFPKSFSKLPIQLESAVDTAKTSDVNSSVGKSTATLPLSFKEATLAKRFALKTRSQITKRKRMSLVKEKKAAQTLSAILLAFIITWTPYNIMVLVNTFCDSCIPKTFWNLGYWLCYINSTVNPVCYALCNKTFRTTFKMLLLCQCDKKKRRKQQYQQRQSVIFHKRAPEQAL
# Chain of D(2) dopamine receptor (Homo sapiens) (P14416 whole entry): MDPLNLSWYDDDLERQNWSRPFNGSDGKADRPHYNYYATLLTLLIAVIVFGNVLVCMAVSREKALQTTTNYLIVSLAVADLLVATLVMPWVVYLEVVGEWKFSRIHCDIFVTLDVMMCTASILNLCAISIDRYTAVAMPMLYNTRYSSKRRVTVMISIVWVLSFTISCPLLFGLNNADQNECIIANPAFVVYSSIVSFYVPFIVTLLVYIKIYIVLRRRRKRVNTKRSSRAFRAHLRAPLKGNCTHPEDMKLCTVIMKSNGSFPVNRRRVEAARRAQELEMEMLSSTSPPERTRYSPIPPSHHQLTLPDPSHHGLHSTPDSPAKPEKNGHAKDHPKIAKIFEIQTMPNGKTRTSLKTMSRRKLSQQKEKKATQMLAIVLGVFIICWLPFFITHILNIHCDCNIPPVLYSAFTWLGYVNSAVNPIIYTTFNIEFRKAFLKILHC
Structure (SMILES),Ki [1] [nM],Ki [2] [nM],Efficacy [3] [%],Efficacy [4] [%],Activity [5],Activity [6],inhibition [7] [%],inhibition [8] [%],inhibition [9] [%],inhibition [10] [%],inhibition [11] [%],inhibition [12] [%],inhibition [13] [%],inhibition [14] [%],inhibition [15] [%],inhibition [16] [%],inhibition [17] [%],inhibition [18] [%],inhibition (INH) (Cytochrome P450 2C19),inhibition at 10 µM (hERG (KCNH2)) [%]
CNC(=O)OCC[C@H]1C[C@@H]1c1cncc(OC[C@@H]2CCN2)c1,0.3,9.8,77,85,inactive,inactive,-2.6,0.7,17,-1.5,15.5,18.2,22.1,10.6,14.6,30.2,-4.4,-4.2,<= 25%,16.6
OCC[C@H]1C[C@@H]1c1cncc(OC[C@@H]2CCN2)c1,0.1,3,92,63,inactive,inactive,9.3,-7.4,8.3,25.6,-5.3,45.8,-4.5,24.3,18.4,0,0.8,10,<= 25%,19.1
COCC[C@H]1C[C@@H]1c1cncc(OC[C@@H]2CCN2)c1,0.1,2.4,60,71,inactive,inactive,-1.8,-1.8,15.8,19.1,9.7,48.3,3,25.3,26.2,9.6,-4.2,15,<= 25%,13.7

# — ChEMBL document CHEMBL2021777 (J Med Chem, 2012)
